Ten compounds from ChEMBL document CHEMBL1122056, “Synthesis and biochemical properties of chemically stable product analogues of the reaction catalyzed by S-adenosyl-L-methionine decarboxylase” (J Med Chem, 1982) can be followed below.

In assay [1] the target is T1, S-adenosylmethionine decarboxylase proenzyme (Rattus norvegicus) (UniProt P17708).
T1 sequence (whole entry): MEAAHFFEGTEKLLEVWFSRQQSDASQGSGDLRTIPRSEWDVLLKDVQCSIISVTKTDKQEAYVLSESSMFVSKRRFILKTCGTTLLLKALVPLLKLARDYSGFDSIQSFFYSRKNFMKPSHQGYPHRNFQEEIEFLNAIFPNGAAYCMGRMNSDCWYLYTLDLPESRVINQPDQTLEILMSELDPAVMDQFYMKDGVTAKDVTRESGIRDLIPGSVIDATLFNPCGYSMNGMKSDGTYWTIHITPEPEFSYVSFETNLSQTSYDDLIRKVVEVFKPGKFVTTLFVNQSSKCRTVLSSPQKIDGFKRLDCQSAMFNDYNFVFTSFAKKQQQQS
Description: Time required for the half inactivation of S-Adenosyl-L-methionine decarboxylase was determined with 0.2 mM of compound along with 1 mM NaBH3CN. The gist of the method: (§1)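 The partly purified rat liver enzyme, from MGBG-treated rats, was incubated at 37 °C in 30 mM sodium phosphate pH 7.1 with 5 mM dithiothreitol and the stated additions. Aliquots were taken at intervals and assayed for remaining activity with S-adenosyl-L-[carboxy-14C]methionine. The half-inactivation time was obtained by a least-squares fit of the data points.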

For assay [2], the target named is T2, S-adenosylmethionine decarboxylase proenzyme (Rattus norvegicus, UniProt P17708).
T2 sequence (P17708 whole entry): T1 sequence (whole entry)
Description: In vitro inhibitory activity against S-adenosyl-L-methionine decarboxylase using liver from rat in presence of 1 mM putrescine. A digest of the protocol: (§2)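 Enzyme source: liver of rats injected with MGBG·2HCl (80 mg/kg) 22 h before sacrifice. The extract was taken through a 10500g centrifugation and an (NH4)2SO4 precipitation. Decarboxylation of S-adenosyl-L-[carboxy-14C]methionine was measured as 14CO2 release, with or without 1 mM putrescine. Competitive inhibition was judged from Lineweaver-Burk plots, and Ki was read from Dixon plots.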

Assay [3] has as its target T1, S-adenosylmethionine decarboxylase proenzyme (Rattus norvegicus). Nature of the assay: Time required for the half inactivation of S-Adenosyl-L-methionine decarboxylase was determined with 0.2 mM of compound. The gist of the method: as §1
Assay [4] addresses T2, S-adenosylmethionine decarboxylase proenzyme. Description: In vitro inhibitory activity against S-adenosyl-L-methionine decarboxylase using liver from rat in absence of putrescine. A digest of the protocol:
as §2

For assay [5], the target named is T1, S-adenosylmethionine decarboxylase proenzyme (Rattus norvegicus). Nature of the assay: Time required for the half inactivation of S-adenosyl-L-methionine decarboxylase with 1 mM of compound along with 0.05 mM of [5-(6-Amino-purin-9-yl)-3,4-dihydroxy-tetrahydro-furan-2-ylmethyl]-dimethyl-sulfonium; iodide. To be noted: in the assay text read “0.2 mM of compound” for “1 mM of compound”. A digest of the protocol: as §1

Assay [6] shares this target. Nature of the assay: Time required for the half inactivation of S-adenosyl-L-methionine decarboxylase was determined with 0.5 mM of compound.
For assay [7] the target is unchanged. Description: Time required for the half inactivation of S-adenosyl-L-methionine decarboxylase with 0.5 mM of compound along with 0.05 mM of [5-(6-Amino-purin-9-yl)-3,4-dihydroxy-tetrahydro-furan-2-ylmethyl]-dimethyl-sulfonium; iodide. The gist of the method:
as §1

Assay [8] has the same target. Description: Time required for the half inactivation of S-Adenosyl-L-methionine decarboxylase was determined with 0.2 mM of Compound along with 1 mM NaBH3CN. A digest of the protocol:
as §1

As usually defined, the Ki is a measure of affinity in units of concentration, obtained from inhibition or displacement. On to `C[S+](CC[C@H](N)C(=O)[O-])C[C@H]1O[C@@H](n2cnc3c(N)ncnc32)[C@H](O)[C@@H]1O` (some centres undefined) [ADEMETIONINE], for which the Inactivation time in assay [1] is 25 min; in assay [3] it was 100 min. For the same compound, the inhibition constant (Ki) in assay [2] stood at 60 µM; in assay [4], 300 µM.
Regarding `CN(CCC#N)C[C@H]1OC(n2cnc3c(N)ncnc32)[C@H](O)[C@@H]1O` (some centres undefined), the inhibitory constant (Ki) is 300 µM in assay [2] and 2800 µM in assay [4].
On to `C[S+](CCCN)C[C@H]1OC(n2cnc3c(N)ncnc32)[C@H](O)[C@@H]1O` (some centres undefined), for which the Inactivation time in assay [1] amounted to 10 min; in assay [3], 100 min. Further, the Ki in assay [2] amounted to 3 µM; in assay [4], 40 µM.
Consider `C[S+](C)C[C@H]1O[C@@H](n2cnc3c(N)ncnc32)[C@H](O)[C@@H]1O`, for which the Ki in assay [2] amounted to 2 µM; in assay [4], 20 µM.
On to `NCCNC[C@H]1OC(n2cnc3c(N)ncnc32)[C@H](O)[C@@H]1O` (some centres undefined), for which the Ki in assay [2] amounted to 70 µM; in assay [4] it was 540 µM.
In the case of `CNCCCNC[C@H]1OC(n2cnc3c(N)ncnc32)[C@H](O)[C@@H]1O` (some centres undefined), the Ki in assay [2] stood at 600 µM.
On to `N=C(N)NC[C@H]1OC(n2cnc3c(N)ncnc32)[C@H](O)[C@@H]1O` (some centres undefined), for which the Ki in assay [2] stood at 80 µM; in assay [4] it was 1000 µM.
On to `CN(CCCN)C[C@H]1OC(n2cnc3c(N)ncnc32)[C@H](O)[C@@H]1O` (some centres undefined), for which the Inactivation time came out at 12 min in assay [1]; 50 min in assay [5]; 41 min in assay [6]; 93 min in assay [3]; 98 min in assay [7]. Besides, the inhibitory constant (Ki) in assay [2] is 60 µM; in assay [4], 380 µM.
Turning to `NC[C@H]1O[C@@H](n2cnc3c(N)ncnc32)[C@H](O)[C@@H]1O`, the inhibition constant (Ki) was 200 µM in assay [2] and 1700 µM in assay [4].
Take `NCCCNC[C@H]1OC(n2cnc3c(N)ncnc32)[C@H](O)[C@@H]1O` (some centres undefined): in assay [2], the Ki worked out at 50 µM. Further, the values for the Inactivation time in assay [3] and in assay [8] were 250 min and 25 min, respectively.
